The target of one experiment is Glutamate NMDA receptor. In words: Inhibition of N-methyl-D-aspartate glutamate receptor (NMDA receptor) from homogenized rat brain membrane, using [3H]-MK-801 as a radioligand. Put shortly: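 Male Sprague-Dawley rat (200-300 g) cortical membranes, washed and preincubated 20 min at 23 °C in 5 mM Tris-HCl pH 7.4. Duplicate aliquots (ca. 0.75 mg protein) incubated 60 min at 23 °C with displacer plus [3H]-(+)-10 added as 100 µL of 50 nM stock. Filter-bound radioactivity counted by liquid scintillation; Ki reported.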

Experiment [1] deals with Mus musculus. Nature of the experiment: Inhibition of N-Methyl-D,L-aspartate induced convulsions in mice following 500 mg/kg i.p. In kind it is functional. To be noted: ip, route intraperitoneal.
The target in experiment [2] is T1, Glutamate NMDA receptor (Rattus norvegicus) (UniProt P35439+Q00959+Q00960+Q00961+Q62645+Q8VHN2+Q9R1M7). Nature of the experiment: Antagonistic activity against N-methyl-D-aspartate glutamate receptor from rat cortical slice. In kind it is functional. An outline of the steps:
(§1)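 Greased-gap recording of NMDA-induced population depolarizations in rat cortical slices. An NMDA concentration-response curve was run, then repeated with antagonist present. Apparent Kb = antagonist concentration/(CR-1), with CR taken at the midpoint of the control curve. If the curve flattened, a lower antagonist concentration was tried. Failing that, the threshold concentration giving significant antagonism was used.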

Experiment [3] deals with T1, Glutamate NMDA receptor (Rattus norvegicus). In words: Antagonistic activity against N-methyl-D-aspartate glutamate receptor from rat cortical slice was determined (expt.1). Format: functional. An outline of the steps:
as §1

Experiment [4] shares this target. In words: Antagonistic activity against N-methyl-D-aspartate glutamate receptor from rat cortical slice was determined (expt.2). In kind it is functional. An outline of the steps: as §1
For experiment [5], the system named is Mus musculus. In words: Tested for inhibition of convulsions induced by N-Methyl-D,L-aspartate (NMDLA), after sc administration of a dose of […] in mice. Conditions: route subcutaneous. In kind it is functional. An outline of the steps: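 Test drug given iv 15 min before the convulsant. NMDLA given at 500 mg/kg, sc or ip. Separately, NMDA given sc at 400 mg/kg. Anticonvulsant ED50 determined.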

For `Cc1ccc2c(c1)C1(C)NC(C2)c2ccccc21` (configuration not stated), the affinity on Glutamate NMDA receptor, expressed as Ki, was 34 nM. The ED50 in the experiment with Mus musculus [1] turned out to be 0.53 mg/kg. The same molecule gave a Kb in experiment [2] of 380 nM.

As to `CCC12NC(Cc3ccccc31)Cc1ccccc12`, the Ki on Glutamate NMDA receptor came out at 120 nM. Besides, the Kb in experiment [2] came to 290 nM.

Turning to `CC12NC(c3ccccc31)[C@@H](F)c1ccccc12` (some centres not stated), the Ki at Glutamate NMDA receptor came to 11 nM. For the same molecule, the ED50 in the experiment with Mus musculus [1] amounted to 1.27 mg/kg. In experiment [2], this molecule showed a Kb of 230 nM.

Take `C=CC12NC(Cc3ccccc31)c1ccccc12` (configuration not stated): at Glutamate NMDA receptor, affinity was put at a Ki of 87 nM. This molecule displayed a Kb in experiment [2] of 320 nM.

For `CC12NC(Cc3ccc(F)cc31)c1ccc(F)cc12` (configuration not stated), affinity at Glutamate NMDA receptor was put at a Ki of 31 nM. The molecule also had a Kb in experiment [2] of 320 nM.

As for `CC12NC(O)(Cc3ccccc31)c1ccccc12` (configuration not stated), the Ki on Glutamate NMDA receptor was found to be 77 nM. Further, the Kb in experiment [2] turned out to be 660 nM.

On to `FCC12NC(Cc3ccccc31)c1ccccc12` (configuration not stated), for which, on Glutamate NMDA receptor, the affinity, expressed as Ki, was 160 nM. The molecule also came in with an ED50 in the experiment with Mus musculus [1] of 2.55 mg/kg. Also, the Kb in experiment [2] stood at 720 nM.

On Glutamate NMDA receptor, `CC12NC(Cc3ccc(O)cc31)c1ccccc12` (configuration not stated) yielded a Ki of 18 nM. Moreover, the results for the Kb in experiment [3] and in experiment [4] were 240 nM and 510 nM, respectively.

On to `CC12NC(Cc3ccc(-c4ccccc4)cc31)c1ccccc12` (configuration not stated), for which the Ki on Glutamate NMDA receptor was found to be 32 nM. For the same molecule, in the experiment on Mus musculus [1], the ED50 came to 7.76 mg/kg. In addition, the Kb in experiment [2] came out at 260 nM.

At Glutamate NMDA receptor, `OCCC12NC(O)(Cc3ccccc31)c1ccccc12` (configuration not stated) registered a Ki of 74 nM. The molecule further came in with a Kb in experiment [2] of 2100 nM.

Molecule `O[C@H]1c2ccccc2C2NC1c1ccccc12` (some centres not stated) registered a Ki at Glutamate NMDA receptor of 7750 nM. The molecule further yielded a Kb in experiment [2] of 2790 nM.

`CC12NC(Cc3ccccc31)c1ccc(O)cc12` (configuration not stated) registered a Ki at Glutamate NMDA receptor of 23 nM. The molecule further had an ED50 in the experiment with Mus musculus [1] of 0.43 mg/kg. In addition, the Kb in experiment [2] came to 130 nM.

`CC12NC(c3ccccc31)[C@@H](O)c1ccccc12` (stereo in doubt; (+)120) displayed a Ki on Glutamate NMDA receptor of 92 nM. In the experiment on Mus musculus [1], this molecule displayed an ED50 of 0.35 mg/kg.

Molecule `CC12NC(Cc3cc(O)ccc31)c1ccccc12` (configuration not stated) displayed a Ki at Glutamate NMDA receptor of 277 nM. The molecule further yielded a Kb in experiment [2] of 510 nM.

`CC12NC(Cc3ccc(I)cc31)c1ccccc12` (configuration not stated) yielded a Ki on Glutamate NMDA receptor of 11 nM. The molecule further registered a Kb in experiment [2] of 510 nM.

In the case of `CC12NC(Cc3ccc(Br)cc31)c1ccccc12` (stereo in doubt; 88), affinity on Glutamate NMDA receptor was put at a Ki of 80 nM. The results for the ED50 in the experiment on Mus musculus [1] and in the experiment on Mus musculus [5] were 1.25 mg/kg and 1.42 mg/kg, respectively.

`CC12NC(Cc3ccc(CO)cc31)c1ccccc12` (configuration not stated) returned a Ki on Glutamate NMDA receptor of 137 nM. The molecule further displayed an ED50 with Mus musculus [1] of 1.19 mg/kg. Moreover, the Kb in experiment [2] was determined as 270 nM.

In the case of `CC12NC(Cc3ccc(F)cc31)c1ccccc12` (configuration not stated), the affinity at Glutamate NMDA receptor, expressed as Ki, was 30 nM. The Kb in experiment [2] is 380 nM.

Consider `COc1ccc2c(c1)C1(C)NC2Cc2ccccc21` (stereo in doubt; 83), for which, at Glutamate NMDA receptor, the Ki was 36 nM. Further, the 50% effect level with Mus musculus [1] (ED50) was put at a dose of 0.77 mg/kg.

In turn, `CC12NC(Cc3ccccc31)c1ccc(Br)cc12` (configuration not stated) registered an inhibition constant Ki on Glutamate NMDA receptor of 180 nM. The molecule further registered a Kb in experiment [2] of 460 nM.

The molecule `CC12NC(Cc3ccccc31)c1cc(O)ccc12` (stereo in doubt; (+)-106) yielded a Ki at Glutamate NMDA receptor of 23 nM. Further, the 50% effect level in the experiment with Mus musculus [1] (ED50) was put at a dose of 0.97 mg/kg.

Turning to `COc1ccc2c(c1)C1Cc3ccccc3C2(C)N1` (configuration not stated), the Ki at Glutamate NMDA receptor came out at 33 nM. In experiment [2], the Kb stood at 130 nM.

(Values after ChEMBL document CHEMBL1124702, “Synthesis and pharmacological evaluation of a series of dibenzo[a,d]cycloalkenimines as N-methyl-D-aspartate antagonists” (J Med Chem, 1990).)
